# Measurements taken from ChEMBL document CHEMBL2346664, “Synthesis, characterization and in vitro anticancer evaluation of novel 1,2,4-triazolin-3-one derivatives” (2013).
# What was measured:
# Assay type in all cases: functional
# U-251 [1] = assay: Growth inhibition of human U251 cells assessed as cell growth at 10 '-5 M after 48 hrs by sulforhodamine B assay; conditions: U-251, 48 h, read-out: Activity
# NCI-H522 [2] = assay: Growth inhibition of human NCI-H522 cells assessed as cell growth at 10 '-5 M after 48 hrs by sulforhodamine B assay; conditions: NCI-H522, 48 h, read-out: Activity
# K562 [3] = assay: Growth inhibition of human K562 cells assessed as cell growth at 10 '-5 M after 48 hrs by sulforhodamine B assay; conditions: K562, 48 h, read-out: Activity
# MCF7 [4] = assay: Growth inhibition of human MCF7 cells assessed as cell growth at 10 '-6 M after 48 hrs by sulforhodamine B assay; conditions: MCF7, 48 h, read-out: Activity
# HT-29 = assay: Growth inhibition of human HT-29 cells assessed as growth inhibition at 10 uM after 48 hrs by sulforhodamine B assay; conditions: HT-29, 48 h, read-out: GI
# NCI-H522 [5] = assay: Growth inhibition of human NCI-H522 cells assessed as growth inhibition at 10 uM after 48 hrs by sulforhodamine B assay; conditions: NCI-H522, 48 h, read-out: GI
# NCI-H226 = assay: Growth inhibition of human NCI-H226 cells assessed as growth inhibition at 10 uM after 48 hrs by sulforhodamine B assay; conditions: NCI-H226, 48 h, read-out: GI
# HOP-92 = assay: Growth inhibition of human HOP92 cells assessed as growth inhibition at 10 uM after 48 hrs by sulforhodamine B assay; conditions: HOP-92, 48 h, read-out: GI
# SR = assay: Growth inhibition of human SR cells assessed as growth inhibition at 10 uM after 48 hrs by sulforhodamine B assay; conditions: read-out: GI
# CCRF-CEM = assay: Growth inhibition of human CCRF-CEM cells assessed as growth inhibition at 10 uM after 48 hrs by sulforhodamine B assay; conditions: read-out: GI
# Summary of the method: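 NCI-60 primary single-dose screen at 10^-5 M, 48 h continuous exposure. Adherent cells were fixed with cold TCA (10% final) and suspension cells with 16% final TCA, then stained with 0.4% SRB in 1% acetic acid. Bound dye was solubilized in 10 mM Tris base and read at 515 nm. Output is growth percent relative to untreated controls, and GI% is 100 minus growth percent.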
# SF-539 = assay: Growth inhibition of human SF539 cells assessed as cell growth at 10 '-6 M after 48 hrs by sulforhodamine B assay; conditions: SF-539, 48 h, read-out: Activity
# [6] = Growth inhibition of human NCI-ADR-RES cells assessed as cell growth at 10 '-7 M after 48 hrs by sulforhodamine B assay; conditions: read-out: Activity
# Malme-3M [7] = assay: Growth inhibition of human MALME-3M cells assessed as cell growth at 10 '-7 M after 48 hrs by sulforhodamine B assay; conditions: read-out: Activity
# SF-268 = assay: Growth inhibition of human SF268 cells assessed as cell growth at 10 '-7 M after 48 hrs by sulforhodamine B assay; conditions: SF-268, 48 h, read-out: Activity
# CAKI-1 = assay: Growth inhibition of human CAKI-1 cells after 48 hrs by sulforhodamine B assay; conditions: CAKI-1, 48 h
# Summary of the method: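 NCI 60-cell-line five-dose screen at 0.01, 0.1, 1, 10 and 100 µM final. Cells were plated at 5,000–40,000/well and grown 24 h at 37 °C, 5% CO2, then exposed to drug continuously for 48 h. Adherent cells were fixed with cold TCA (10% final) and stained with SRB; absorbance read at 515 nm. GI50 is the concentration where [(Ti-Tz)/(C-Tz)]×100 = 50, with Tz plates fixed at drug addition.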
# NCI-H460 = assay: Growth inhibition of human NCI-H460 cells assessed as cell growth at 10 '-4 M after 48 hrs by sulforhodamine B assay; conditions: NCI-H460, 48 h, read-out: Activity
# MCF7 [8] = assay: Growth inhibition of human MCF7 cells assessed as cell growth at 10 '-5 M after 48 hrs by sulforhodamine B assay; conditions: MCF7, 48 h, read-out: Activity
# OVCAR-3 = assay: Growth inhibition of human OVCAR3 cells assessed as cell growth at 10 '-5 M after 48 hrs by sulforhodamine B assay; conditions: OVCAR-3, 48 h, read-out: Activity
# U-251 [9] = assay: Growth inhibition of human U251 cells after 48 hrs by sulforhodamine B assay; conditions: U-251, 48 h
# KM12 = assay: Growth inhibition of human KM12 cells after 48 hrs by sulforhodamine B assay; conditions: KM12, 48 h
# Summary of the method: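 NCI 60-cell-line five-dose screen. Cells were plated at 5,000–40,000/well by doubling time and grown 24 h at 37 °C, 5% CO2. Time-zero plates were TCA-fixed. Drug from DMSO stock was tested at 0.01, 0.1, 1, 10 and 100 µM final for 48 h continuous exposure. Read-out was SRB at 515 nm. GI50 is the concentration giving 50% reduction in net protein increase versus untreated control.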
# NCI-H522 [10] = assay: Growth inhibition of human NCI-H522 cells after 48 hrs by sulforhodamine B assay; conditions: NCI-H522, 48 h
# BT-549 = assay: Growth inhibition of human BT549 cells assessed as growth inhibition at 10 uM after 48 hrs by sulforhodamine B assay; conditions: BT-549, 48 h, read-out: GI
# Summary of the method: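 Percent growth inhibition from the single 10^-5 M NCI-60 screen, reported as 100 minus growth percent. Growth percent was measured after 48 h drug exposure at 37 °C, 5% CO2, using TCA fixation, SRB staining and absorbance at 515 nm, against untreated controls and time-zero plates.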
# K562 [11] = assay: Growth inhibition of human K562 cells assessed as cell growth at 10 '-7 M after 48 hrs by sulforhodamine B assay; conditions: K562, 48 h, read-out: Activity
# T47D = assay: Growth inhibition of human T47D cells assessed as cell growth at 10 '-8 M after 48 hrs by sulforhodamine B assay; conditions: read-out: Activity
# DU-145 = assay: Growth inhibition of human DU145 cells assessed as cell growth at 10 '-8 M after 48 hrs by sulforhodamine B assay; conditions: DU-145, 48 h, read-out: Activity
# Malme-3M [12] = assay: Growth inhibition of human MALME-3M cells assessed as cell growth at 10 '-5 M after 48 hrs by sulforhodamine B assay; conditions: read-out: Activity
# SK-MEL-2 = assay: Growth inhibition of human SK-MEL-2 cells assessed as cell growth at 10 '-8 M after 48 hrs by sulforhodamine B assay; conditions: SK-MEL-2, 48 h, read-out: Activity
# LOX IMVI = assay: Growth inhibition of human LOXIMVI cells assessed as cell growth at 10 '-8 M after 48 hrs by sulforhodamine B assay; conditions: read-out: Activity
# COLO 205 = assay: Growth inhibition of human COLO205 cells assessed as cell growth at 10 '-8 M after 48 hrs by sulforhodamine B assay; conditions: COLO 205, 48 h, read-out: Activity
# [13] = read-out: LD50 (the source's name)
smiles,measurement,setting,value
Cc1cc(=O)oc2cc(OCCn3c(C)nn(-c4ccc(Cl)cc4)c3=O)ccc12,growth at 10 µM,U-251 [1],27%
same,growth at 10 µM,NCI-H522 [2],24%
same,growth at 10 µM,K562 [3],23%
same,growth at 1 µM,MCF7 [4],77%
same,inhibition of growth at 10 µM,HT-29,99.3%
same,inhibition of growth at 10 µM,NCI-H522 [5],82.8%
same,inhibition of growth at 10 µM,NCI-H226,49.9%
same,inhibition of growth at 10 µM,HOP-92,52.6%
same,inhibition of growth at 10 µM,SR,78.8%
same,inhibition of growth at 10 µM,CCRF-CEM,86.6%
same,growth at 1 µM,SF-539,88%
same,growth at 0.1 µM,[6],96%
same,growth at 0.1 µM,Malme-3M [7],104%
same,growth at 0.1 µM,SF-268,99%
same,GI50,CAKI-1,1 µM
same,TGI,CAKI-1,> 1 µM
same,CC50,CAKI-1; [13],> 1 µM
same,growth at 100 µM,NCI-H460,8%
same,growth at 10 µM,MCF7 [8],14%
same,growth at 10 µM,OVCAR-3,7%
same,GI50,U-251 [9],4.18 µM
same,TGI,U-251 [9],7.23 µM
same,CC50,U-251 [9]; [13],> 1 µM
same,GI50,KM12,1.66 µM
same,TGI,KM12,> 1 µM
same,CC50,KM12; [13],> 1 µM
same,GI50,NCI-H522 [10],3.85 µM
same,TGI,NCI-H522 [10],3.82 µM
same,CC50,NCI-H522 [10]; [13],> 1 µM
same,inhibition of growth at 10 µM,BT-549,43.3%
same,growth at 0.1 µM,K562 [11],106%
same,growth at 0.01 µM,T47D,98%
same,growth at 0.01 µM,DU-145,111%
same,growth at 10 µM,Malme-3M [12],28%
same,growth at 0.01 µM,SK-MEL-2,104%
same,growth at 0.01 µM,LOX IMVI,96%
same,growth at 0.01 µM,COLO 205,102%
